Assay results of several laboratories.
Each line is one published result; the experiments were not run side by side.
Target: Serine/threonine-protein kinase 32B (STK32B, Homo sapiens, UniProt Q9NY57)

The remaining binding of `COc1ccc2c(c1)O[C@@H](c1ccc(OC)c(OC)c1)C[C@H]2NC(=O)C1(c2ccc3c(c2)OC(F)(F)O3)CC1` is reported as 100% (cell-free assay; competition with immobilised ligand; 1 µM).
With `Cc1ccc(C(=O)Nc2ccc(CN3CCN(C)CC3)c(C(F)(F)F)c2)cc1C#Cc1cnc2cccnn12` the remaining signal was 98% (cell-free assay; 23.5 nM).
`CS(=O)(=O)c1cc(C2(NC(=O)c3cncc4c3cnn4-c3ccc(F)cc3)CC2)ccn1` has a remaining binding of 100% (cell-free assay; competition with immobilised ligand; 1 µM).
With `Nc1ncnc2occ(-c3ccc(NC(=O)Nc4cc(C(F)(F)F)ccc4F)cc3)c12` the remaining signal was 0.9% (cell-free assay; 20 µM).
`CC(C)(O)[C@H]1CC[C@H](Nc2ccc3ncc(-c4cccc(C(F)(F)F)c4)n3n2)CC1` has a remaining activity of 96.8% (enzyme activity; inhibitor; 1 µM).
With `O=C(Nc1cnn(-c2csc(C(=O)NC3COC3)c2)c1)Nc1ccccc1Cl` the remaining activity was 122% (enzyme activity; inhibitor; 5 µM).
`CN1CC(Oc2cnc(C#N)cc2-c2ccn3nc(NC(=O)C4CC4)cc3c2)C1` gave an inhibition of -2% (enzyme activity; inhibitor; 1 µM).
For `Cc1sc(C(=O)NC2COC2)cc1-n1cc(NC(=O)Nc2c(F)cccc2Cl)cn1`, the remaining activity was 89.8% (enzyme activity; inhibitor; 10 µM).
For `COc1cc(Cl)c(C(=O)N[C@@H](CN[C@H]2CC[C@@H](N)CC2)Cc2ccc(C#N)cc2)cc1-c1ccc(CN[C@H](C)c2ccc(C)cc2)o1`, the remaining activity was 102% (enzyme activity; inhibitor; 1 µM).
